Source: ChEMBL document CHEMBL2424632, “Substituted 2-hydroxy-N-(arylalkyl)benzamides induce apoptosis in cancer cell lines” (Eur J Med Chem, 2013)
Activity calls are given as the source filed them. No cut-off for these calls is given here.

What was measured:
G-361 [1] = experiment: Downregulation of MDM2 protein expression in human G361 cells at 0.2 to 6 uM after 24 hrs by immunoblotting analysis; type: functional, cell-based
How it was run: (§1)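 Asynchronous G361 cells exposed 24 h; lysates made by harvesting in Laemmli sample buffer, resolved by SDS-PAGE, electroblotted to nitrocellulose, blocked, probed overnight with specific primary antibodies, then peroxidase-conjugated secondary antibodies; actin served as loading control.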

G-361 [2] = experiment: Induction of apoptosis in human G361 cells assessed as increase in p53 mRNA level; type: functional, cell-based
[3] = target: Mitogen-activated protein kinase; ERK1/ERK2 (Homo sapiens) (UniProt P27361+P28482); experiment: Inhibition of ERK1/2 phosphorylation at Thr202/Tyr204 in human G361 cells at 0.22 to 6 uM after 24 hrs by immunoblotting analysis; type: cell-based; details: G-361; how it was run: as §1
G-361 [4] = experiment: Downregulation of cyclin A protein expression in human G361 cells at 0.22 to 6 uM after 24 hrs by immunoblotting analysis; type: functional, cell-based; how it was run: as §1
G-361 [5] = experiment: Cytotoxicity against human G361 cells after 72 hrs by calcein-AM assay; type: functional, cell-based; details: G-361, 72 h
G-361 [6] = experiment: Induction of apoptosis in human G361 cells assessed as PARP-1 cleavage at 0.2 to 6 uM after 24 hrs by immunoblotting analysis; type: functional, cell-based; how it was run: as §1
[7] = target: RAC-alpha serine/threonine-protein kinase (Homo sapiens) (UniProt P31749); experiment: Inhibition of AKT phosphorylation at Ser473 in human G361 cells at 0.22 to 6 uM after 24 hrs by immunoblotting analysis; type: cell-based; details: G-361; how it was run: as §1
G-361 [8] = experiment: Upregulation of p27KIP1 protein expression in human G361 cells at 670 nM after 24 hrs by immunoblotting analysis; type: functional, cell-based; how it was run: as §1
G-361 [9] = experiment: Induction of apoptosis in human G361 cells assessed as increase in p53 protein level at 0.2 to 6 uM after 24 hrs by immunoblotting analysis; type: functional, cell-based; how it was run: as §1
HOS = experiment: Cytotoxicity against human HOS cells after 72 hrs by calcein-AM assay; type: functional, cell-based
HCT-116 = experiment: Cytotoxicity against human HCT116 cells after 72 hrs by calcein-AM assay; type: functional, cell-based; details: HCT-116, 72 h
G-361 [10] = experiment: Effect on CDK1 protein expression in human G361 cells at 0.22 to 6 uM after 24 hrs by immunoblotting analysis; type: functional, cell-based; how it was run: as §1
G-361 [11] = experiment: Induction of apoptosis in human G361 cells assessed as increase in BCL-2 protein expression at 0.2 to 6 uM after 24 hrs by immunoblotting analysis; type: functional, cell-based; how it was run: as §1
G-361 [12] = experiment: Induction of apoptosis in human G361 cells assessed as decrease in caspase-7 zymogene at 0.2 to 6 uM after 24 hrs by immunoblotting analysis; type: functional, cell-based; how it was run: as §1
G-361 [13] = experiment: Induction of autophagy in human G361 cells assessed as fragmentation of LC3 at 0.2 to 6 uM after 24 hrs by immunoblotting analysis; type: functional, cell-based; how it was run: as §1
G-361 [14] = experiment: Cell cycle arrest in human G361 cells assessed as decrease in S phase population at 0.25 to 4 uM after 24 hrs by propidium iodide staining-based flow cytometric analysis in presence of BrdU; type: functional
How it was run: (§2)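 Asynchronously growing cells treated 24 h; cultures pulse-labelled with 10 µM BrdU for 30 min at 37 °C before harvest, washed in PBS, fixed in 70% ethanol, denatured in 2 M HCl, neutralized, stained with fluorescein anti-BrdU antibody then propidium iodide; flow cytometry with 488 nm laser; sub-G1 and BrdU-positive S-phase fractions scored.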

G-361 [15] = experiment: Induction of apoptosis in human G361 cells; type: functional, cell-based
G-361 [16] = experiment: Upregulation of p27KIP1 protein expression in human G361 cells at 2 to 6 uM after 24 hrs by immunoblotting analysis; type: functional, cell-based; how it was run: as §1
K562 = experiment: Cytotoxicity against human K562 cells after 72 hrs by calcein-AM assay; type: functional, cell-based; details: K562, 72 h
G-361 [17] = experiment: Downregulation of CDK4 protein expression in human G361 cells at 0.22 to 6 uM after 24 hrs by immunoblotting analysis; type: functional, cell-based; how it was run: as §1
G-361 [18] = experiment: Induction of apoptosis in human G361 cells assessed as caspase-3/7 activation at 2 uM after 24 hrs by fluorescence assay relative to control; type: functional
How it was run: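 G361 cells seeded at 20,000 per well overnight, then exposed 24 h to compound at 2 µM final. 3x caspase-3/7 buffer (HEPES pH 7.4, NaCl, KCl, MgCl2, EGTA, NP-40, CHAPS, sucrose, DTT, PMSF) with Ac-DEVD-AMC substrate added; incubated 37 °C, fluorescence read after 4 h at 346/442 nm; activity expressed relative to untreated cells.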

HeLa = experiment: Cytotoxicity against human HeLa cells after 72 hrs by calcein-AM assay; type: functional, cell-based
G-361 [19] = experiment: Effect on CDK2 protein expression in human G361 cells at 0.22 to 6 uM after 24 hrs by immunoblotting analysis; type: functional, cell-based; how it was run: as §1
G-361 [20] = experiment: Downregulation of cyclin B protein expression in human G361 cells at 0.22 to 6 uM after 24 hrs by immunoblotting analysis; type: functional, cell-based; how it was run: as §1
G-361 [21] = experiment: Downregulation of p53 protein expression in human G361 cells at 0.2 to 6 uM after 24 hrs by immunoblotting analysis; type: functional, cell-based; how it was run: as §1
G-361 [22] = experiment: Induction of apoptosis in human G361 cells assessed as caspase-9 cleavage at 0.2 to 6 uM after 24 hrs by immunoblotting analysis; type: functional, cell-based; how it was run: as §1
G-361 [23] = experiment: Induction of apoptosis in human G361 cells assessed as decrease in BCL-XL protein expression after 24 hrs by immunoblotting analysis; type: functional, cell-based; how it was run: as §1
G-361 [24] = experiment: Effect on cyclin E protein expression in human G361 cells at 0.22 to 6 uM after 24 hrs by immunoblotting analysis; type: functional, cell-based; how it was run: as §1
G-361 [25] = experiment: Cell cycle arrest in human G361 cells assessed as increase in sub-G1 phase population at 1 to 4 uM after 24 hrs by propidium iodide staining-based flow cytometric analysis in presence of BrdU; type: functional; how it was run: as §2
G-361 [26] = experiment: Induction of apoptosis in human G361 cells assessed as decrease in caspase-3 zymogene at 0.2 to 6 uM after 24 hrs by immunoblotting analysis; type: functional, cell-based; how it was run: as §1
MCF7 = experiment: Cytotoxicity against human MCF7 cells after 72 hrs by calcein-AM assay; type: functional, cell-based; details: MCF7, 72 h

RAC-alpha serine/threonine-protein kinase (Homo sapiens), sequence (P31749 whole entry): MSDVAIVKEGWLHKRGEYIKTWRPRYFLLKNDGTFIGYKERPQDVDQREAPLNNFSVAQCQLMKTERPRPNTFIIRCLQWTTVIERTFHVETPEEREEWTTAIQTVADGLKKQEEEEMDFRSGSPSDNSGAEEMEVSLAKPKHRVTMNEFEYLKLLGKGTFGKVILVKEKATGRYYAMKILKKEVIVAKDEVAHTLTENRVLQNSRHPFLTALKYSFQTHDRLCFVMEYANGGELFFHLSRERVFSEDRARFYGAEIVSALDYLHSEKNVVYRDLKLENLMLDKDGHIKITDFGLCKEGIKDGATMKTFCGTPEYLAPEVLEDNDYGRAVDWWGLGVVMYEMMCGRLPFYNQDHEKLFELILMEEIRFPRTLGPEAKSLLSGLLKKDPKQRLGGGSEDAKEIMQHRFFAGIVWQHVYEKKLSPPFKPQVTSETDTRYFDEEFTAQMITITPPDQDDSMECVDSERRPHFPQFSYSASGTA
Mitogen-activated protein kinase; ERK1/ERK2 (Homo sapiens), sequence (P27361 whole entry, looked up): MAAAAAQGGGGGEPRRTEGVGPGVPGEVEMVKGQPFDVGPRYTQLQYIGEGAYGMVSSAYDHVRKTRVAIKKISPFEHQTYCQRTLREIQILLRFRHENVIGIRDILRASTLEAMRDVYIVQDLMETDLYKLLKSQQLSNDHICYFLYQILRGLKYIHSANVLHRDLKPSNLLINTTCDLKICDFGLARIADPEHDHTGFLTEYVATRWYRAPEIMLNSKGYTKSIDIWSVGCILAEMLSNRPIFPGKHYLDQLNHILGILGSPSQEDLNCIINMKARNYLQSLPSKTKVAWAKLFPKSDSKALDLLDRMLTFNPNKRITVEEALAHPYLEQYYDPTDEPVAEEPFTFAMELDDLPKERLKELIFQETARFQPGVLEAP
Mitogen-activated protein kinase; ERK1/ERK2 (Homo sapiens), sequence (P28482 whole entry, looked up): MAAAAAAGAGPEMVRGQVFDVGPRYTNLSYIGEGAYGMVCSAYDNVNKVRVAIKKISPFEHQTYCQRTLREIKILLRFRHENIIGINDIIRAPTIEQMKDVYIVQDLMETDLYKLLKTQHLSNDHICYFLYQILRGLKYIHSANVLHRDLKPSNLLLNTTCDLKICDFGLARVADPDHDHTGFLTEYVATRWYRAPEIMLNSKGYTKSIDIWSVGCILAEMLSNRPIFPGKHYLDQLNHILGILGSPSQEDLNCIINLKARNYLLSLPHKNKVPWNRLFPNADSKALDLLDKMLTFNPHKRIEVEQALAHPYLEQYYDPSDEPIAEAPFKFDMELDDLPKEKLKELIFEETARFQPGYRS

O=C(N[C@H](Cc1ccccc1)C(=O)Nc1ccc(Cl)cc1)c1cc(Cl)ccc1O
Activity (G-361 [1]): Active | Activity (G-361 [2]): inactive | inhibition [3]: Active | Activity (G-361 [4]): Active | IC50 (G-361 [5]): 1300 nM | Activity (G-361 [6]): Active | inhibition [7]: Active | Activity (G-361 [8]): Active | Activity (G-361 [9]): inactive | IC50 (HOS): 2500 nM | IC50 (HCT-116): 1700 nM | Activity (G-361 [10]): Active | Activity (G-361 [11]): Active | Activity (G-361 [12]): Active | Activity (G-361 [13]): Active | Activity (G-361 [14]): Active | Activity (G-361 [15]): Dose-dependent effect | Activity (G-361 [16]): inactive | IC50 (K562): 2500 nM | Activity (G-361 [17]): Active | fold change (FC) (G-361 [18]): >10 | IC50 (HeLa): 1100 nM | Activity (G-361 [19]): Active | Activity (G-361 [20]): Active | Activity (G-361 [21]): Active | Activity (G-361 [22]): Active | Activity (G-361 [23]): Dose-dependent effect | Activity (G-361 [24]): Active | Activity (G-361 [25]): Active | Activity (G-361 [26]): Active | IC50 (MCF7): 3500 nM
